Paper PMC11740949 (Bioconjugate Chemistry, 2024)

Molecular target: T1, recombinant murine FAP (Mus musculus, UniProt P97321)
T1 sequence (P97321 1-761): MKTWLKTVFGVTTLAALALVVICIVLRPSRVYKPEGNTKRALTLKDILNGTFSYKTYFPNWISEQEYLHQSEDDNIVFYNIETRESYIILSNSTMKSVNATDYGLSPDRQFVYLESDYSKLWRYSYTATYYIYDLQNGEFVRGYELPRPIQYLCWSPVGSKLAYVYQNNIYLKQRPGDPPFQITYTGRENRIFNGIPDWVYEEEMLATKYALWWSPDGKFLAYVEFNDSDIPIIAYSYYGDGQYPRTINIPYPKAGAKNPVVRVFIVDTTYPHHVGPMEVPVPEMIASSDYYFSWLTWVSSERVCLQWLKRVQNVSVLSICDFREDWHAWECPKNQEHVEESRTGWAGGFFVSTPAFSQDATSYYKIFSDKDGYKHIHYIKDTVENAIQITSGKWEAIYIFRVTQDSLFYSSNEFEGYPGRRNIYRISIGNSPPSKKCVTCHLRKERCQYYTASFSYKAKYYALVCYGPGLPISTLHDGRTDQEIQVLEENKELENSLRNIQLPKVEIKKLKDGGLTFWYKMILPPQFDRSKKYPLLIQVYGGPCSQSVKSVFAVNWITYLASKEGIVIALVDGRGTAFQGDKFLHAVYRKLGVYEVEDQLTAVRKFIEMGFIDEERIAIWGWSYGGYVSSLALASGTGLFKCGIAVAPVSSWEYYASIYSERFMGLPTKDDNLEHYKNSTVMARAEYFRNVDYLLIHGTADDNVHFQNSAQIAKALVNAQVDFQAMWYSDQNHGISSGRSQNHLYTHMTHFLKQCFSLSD
Assay: FAP inhibition assay with fluorogenic substrate Z-Gly-Pro-AMC
Assay type: biochemical
Details: three-parameter fit
Procedure, shortened: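 Recombinant mouse FAP at 0.01 μg/100 μL in 50 mM Tris, 1.0 M NaCl, 0.1% BSA (w/v), pH 7.5. Test compound was serially diluted 1:5 (10 pM–10 μM) and preincubated with the enzyme for 30 min at 37 °C. Z-Gly-Pro-AMC was then added (10 μL of a 100 μM solution) for 60 min at 37 °C, and fluorescence was read at Ex 380/Em 460. Activity was scaled to no-inhibitor and no-enzyme wells, and IC50 came from a three-parameter inhibitor-vs-response fit.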

Compound: N#C[C@@H]1CC(F)(F)CN1C(=O)CNC(=O)c1ccnc2ccc(OCCCN3CCN(C(=O)CN4CCN(CC(=O)O)CCN(CC(=O)O)CCN(CC(=O)O)CC4)CC3)cc12 [FAPi-4]
- IC50: 0.59 nM
